# In PubChem BioAssay:
# Calls of active or inactive are those of the source.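 Rule for the calls, unless noted: active = viability at or under a set limit in both replicates, limit being median viability minus 3 SD (cut at about 48% in these data, passing the limit was not always enough); inconclusive = at or under the limit in just one replicate; inactive = at or above the limit in both replicates.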
# Key:
# [1] = Her2 expression decrease, cell viability multiplex – SKBR3 breast tumor cells, AlphaScreen, ATP viability, primary screen (AID 461;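 active = Her2 level under about 52% in both replicate screens, with viability over 70% of control, limit read from the data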;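 for Her2 level: lower value means less Her2 protein in the cells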;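 for viability: percent of carrier control wells set as 100% viability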); details: SKBR3 Her2 protein level, 18-24 h, measured here: SKBR3 viability, ATP luminescence, at 10 µM
# [2] = biological target: Receptor tyrosine-protein kinase erbB-2 (Homo sapiens) (UniProt P04626); assay: as above; details: 18-24 h, at 10 µM, stronger effect = lower value
# [3] = reduced viability of SK-BR-3 breast cancer cells – cell-based, 24 h, human, pilot screen (AID 572;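 active = viability at or below 10% of carrier control in both of two separate runs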;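 note: compound exposure lasted between 18 and 24 h rather than exactly 24 h; 100% = carrier-treated control wells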); details: SK-BR-3 viability, CellTiter-Glo luminescence, at 10 µM, stronger effect = lower value
# [4] = HUVEC growth inhibition – cell-based, human, primary screen (AID 575;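 active = viability at or below 30% in both replicate assays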;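 note: 100% = median of untreated cell wells with 0.1% DMSO on each plate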); details: HUVEC proliferation, CellTiter-Glo luminescence, 72 h; at 10 µM; stronger effect = lower value
# Method in brief: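 Test system: HUVEC primary cells. Quantity: 1250 endothelial cells in each well. Dosing: single-point 10 µM, DMSO 0.1% final. Incubation: 72 h treatment at 37 °C. Measured by: CTG luminescence. Control set: DMSO cell controls and MePR drug controls. Plate: collagen-coated 384-well format.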
# [5] = H69AR cell proliferation blockers – human, duplicate replicates, primary screen (AID 580); details: H69AR lung tumor cells viability, ATP luminescence, 72 h; at 10 µM; stronger effect = lower value;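 note: 100% = mean luminescence of untreated wells and 0% = no signal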
# [6] = MRP1 drug-resistance reversers in H69AR cells – cell-based, doxorubicin co-treatment, pilot screen (AID 601;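 active = viability loss from added drug above about 55%, and viability with drug at most 40%, in both replicates, limit read from the data, passing the limit was not always enough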); details: CellTiter-Glo, 72 h, at 10 µM; for differential viability (reversal): stronger effect = higher value
# [7] = yeast transport mutant growth inhibition pilot in 384-well plates, post-Golgi transport modulator project (AID 636; in the data active = inhibition above about 31%); details: absorbance 615 nm, about 18 h, stronger effect = higher value
# [8] = growth suppression of yeast trafficking mutant, preliminary HTS, modulators of trafficking downstream of Golgi apparatus project, 1536-format plate, OD 615 nm (AID 637; in the data active = inhibition above about 30%); details: yeast transport mutant growth, absorbance 615 nm, 18 h; stronger effect = higher value
# [9] = H69AR cells + 2 uM doxorubicin, measured here: viability with 2 uM doxorubicin, stronger effect = lower value
# [10] = H69AR cells, compound alone cytotoxicity
# Chain of Receptor tyrosine-protein kinase erbB-2 (Homo sapiens) (P04626 whole entry, looked up): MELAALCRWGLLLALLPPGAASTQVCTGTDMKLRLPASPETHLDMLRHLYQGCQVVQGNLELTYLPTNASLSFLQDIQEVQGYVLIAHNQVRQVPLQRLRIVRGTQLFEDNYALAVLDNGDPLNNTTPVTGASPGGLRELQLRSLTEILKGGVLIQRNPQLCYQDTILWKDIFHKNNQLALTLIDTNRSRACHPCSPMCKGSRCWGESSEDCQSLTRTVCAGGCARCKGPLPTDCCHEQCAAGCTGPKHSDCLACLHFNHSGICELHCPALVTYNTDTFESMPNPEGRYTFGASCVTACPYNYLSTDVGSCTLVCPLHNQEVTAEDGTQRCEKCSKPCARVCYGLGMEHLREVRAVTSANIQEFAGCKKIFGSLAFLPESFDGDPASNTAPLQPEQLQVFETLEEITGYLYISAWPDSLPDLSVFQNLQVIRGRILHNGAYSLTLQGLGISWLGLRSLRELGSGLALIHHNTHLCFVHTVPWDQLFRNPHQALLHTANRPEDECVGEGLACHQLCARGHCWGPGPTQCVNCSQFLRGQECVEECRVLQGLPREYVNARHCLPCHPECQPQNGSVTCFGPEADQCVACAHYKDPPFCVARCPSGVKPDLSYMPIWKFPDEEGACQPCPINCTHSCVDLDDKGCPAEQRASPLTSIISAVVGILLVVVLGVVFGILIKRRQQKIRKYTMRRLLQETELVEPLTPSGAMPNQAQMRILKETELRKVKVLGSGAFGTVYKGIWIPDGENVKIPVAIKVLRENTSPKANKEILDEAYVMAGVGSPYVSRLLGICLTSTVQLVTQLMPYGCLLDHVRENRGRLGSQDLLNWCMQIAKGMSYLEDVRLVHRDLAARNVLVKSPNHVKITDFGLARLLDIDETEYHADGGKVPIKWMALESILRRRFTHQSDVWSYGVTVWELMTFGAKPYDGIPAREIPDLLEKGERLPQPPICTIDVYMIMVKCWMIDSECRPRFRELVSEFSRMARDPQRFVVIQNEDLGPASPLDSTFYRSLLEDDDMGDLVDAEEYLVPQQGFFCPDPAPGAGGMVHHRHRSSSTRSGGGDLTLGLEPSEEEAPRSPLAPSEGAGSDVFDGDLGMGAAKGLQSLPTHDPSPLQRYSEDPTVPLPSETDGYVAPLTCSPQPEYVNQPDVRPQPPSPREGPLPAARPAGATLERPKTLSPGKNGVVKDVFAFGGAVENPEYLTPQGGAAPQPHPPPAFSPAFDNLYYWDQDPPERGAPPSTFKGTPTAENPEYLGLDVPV
Compound,viability [1],Her2 level [2],viability [3],viability [4],viability [5],differential viability (reversal) ([6]; H69AR cells + 2 uM doxorubicin),"viability [6, 9]","viability [6, 10]",inhibition [7],inhibition [8]
O=C(CCn1nc(-c2ccc(Cl)cc2)ccc1=O)N1CCN(c2ccccn2)CC1,96.5%,92.5% (inactive),96.5% (inactive),101% (inactive),91.1% (inactive),-4.79% (inactive),95.9%,91.1%,-3.42% (inactive),-3.87% (inactive)
Cc1nc2c(=O)oc3ccccc3c2n1-c1ccccc1,117%,100% (inactive),117% (inactive),107% (inactive),98.4% (inactive),13.4% (inactive),85.1%,98.4%,-6.93% (inactive),2.74% (inactive)
CCOC(=O)Cn1c2c(c(=N)c3ccccc31)CCC2,122%,98% (inactive),122% (inactive),89.4% (inactive),92.6% (inactive),2.31% (inactive),90.3%,92.6%,-6.27% (inactive),-1.15% (inactive)
CC(=O)c1cn(CC(=O)NCc2ccc3c(c2)OCO3)c2ccccc12,102%,93% (inactive),102% (inactive),98.4% (inactive),99% (inactive),6.8% (inactive),92.2%,99%,-9.32% (inactive),3.65% (inactive)
Cc1ccc(-c2noc(C3CCCN(C(=O)c4ccc(F)cc4F)C3)n2)cc1 (stereo not given),99%,94% (inactive),99% (inactive),87.4% (inactive),90% (inactive),1.88% (inactive),88.1%,90%,-2.16% (inactive),-9% (inactive)
Cc1nn(S(=O)(=O)N2CCCCC2)c(C)c1Br,95%,130% (inactive),95% (inactive),96.2% (inactive),102% (inactive),5.13% (inactive),97.1%,102%,-1.41% (inactive),-6.17% (inactive)
Cc1ccc2nc(SCC(=O)NCc3ccco3)c(C#N)cc2c1,90.5%,88.5% (inactive),90.5% (inactive),82.3% (inactive),62.2% (inactive),-7.5% (inactive),69.7%,62.2%,-4.74% (inactive),-3.27% (inactive)
O=C(O)C1CC=CCC1C(=O)NCc1ccccc1 (stereo not given),106%,87% (inactive),106% (inactive),91.1% (inactive),92.2% (inactive),-3.77% (inactive),96%,92.2%,-4.4% (inactive),-2.38% (inactive)
CCOc1cc(NC(=O)c2ccco2)c(OCC)cc1NC(=O)CCC(=O)NCc1cccnc1,95.5%,100% (inactive),95.5% (inactive),88.1% (inactive),86.1% (inactive),-4.71% (inactive),90.8%,86.1%,-1.43% (inactive),-4.17% (inactive)
Cc1cc2c(c(=O)n1CCc1ccccc1)C(C(C)C)C(C#N)=C(N)O2 (stereo not given),95%,87% (inactive),95% (inactive),93.9% (inactive),83.5% (inactive),-9.34% (inactive),92.8%,83.5%,-4.87% (inactive),2.79% (inactive)
Cc1cc(C(=O)CN2C(=O)c3ccccc3C2=O)c(C)n1Cc1cccs1,122%,99% (inactive),122% (inactive),111% (inactive),86.3% (inactive),3.23% (inactive),83%,86.3%,-9.45% (inactive),0% (inactive)
COC(=O)c1cc(Br)c(=O)n(CCC2=CCCCC2)c1,81.5%,99.5% (inactive),81.5% (inactive),92.5% (inactive),89.9% (inactive),1.54% (inactive),88.4%,89.9%,-0.27% (inactive),6.89% (inactive)
CCOc1ccccc1-n1c(SCC(=O)NCc2ccco2)nnc1-c1ccncc1,87%,90% (inactive),87% (inactive),90.4% (inactive),75.6% (inactive),39.9% (inactive),35.7%,75.6%,-7.47% (inactive),-0.48% (inactive)
Cc1ccc2cc(C#N)c(N3CCCC3)nc2c1C,77%,70.5% (inactive),77% (inactive),91.4% (inactive),74.8% (inactive),-3.67% (inactive),78.5%,74.8%,-5.27% (inactive),-2.33% (inactive)
COCCn1c(SCC(=O)Nc2cccc(OC)c2)nnc1-c1ccccc1,101%,99.5% (inactive),101% (inactive),90.1% (inactive),103% (inactive),6.8% (inactive),96.6%,103%,-3.51% (inactive),4.43% (inactive)
Cc1ccc(NC(=O)C2CCCN(S(=O)(=O)c3cnc[nH]3)C2)cc1F (stereo not given),104%,94% (inactive),104% (inactive),111% (inactive),95.1% (inactive),-0.16% (inactive),95.3%,95.1%,-3.73% (inactive),-3.11% (inactive)
Cc1csc(SCc2nc3sc4c(c3c(=O)[nH]2)CCC4)n1,116%,122% (inactive),116% (inactive),103% (inactive),87.8% (inactive),1.88% (inactive),86%,87.8%,-6.16% (inactive),0% (inactive)
O=C(Cn1nc(C(F)(F)F)c2c1CCCC2)NCCN1CCOCC1,110%,89% (inactive),110% (inactive),108% (inactive),91.5% (inactive),4.05% (inactive),87.5%,91.5%,-1.18% (inactive),3.93% (inactive)
Cc1ccc(OCC(O)Cn2c(=N)n(CCN3CCCCC3)c3ccccc32)cc1 (stereo not given),79%,63% (inactive),79% (inactive),2.43% (active),18.6% (active),-3.16% (inactive),21.7%,18.6%,-4% (inactive),-0.33% (inactive)
CC(C)(C)n1ncc2c(=O)n(CC(=O)c3ccccc3)cnc21,95%,84% (inactive),95% (inactive),80.2% (inactive),84.2% (inactive),-2.76% (inactive),86.9%,84.2%,-0.39% (inactive),-3.23% (inactive)
CCc1nc(C)c(-c2ccccc2)c(=O)[nH]1,102%,120% (inactive),102% (inactive),81.8% (inactive),113% (inactive),25.6% (inactive),87.2%,113%,-3.2% (inactive),-8.39% (inactive)
COCC(C)NC(=O)NC(=O)c1ccc(Cl)cc1 (stereo not given),99.5%,93% (inactive),99.5% (inactive),94.6% (inactive),98.7% (inactive),10.4% (inactive),88.3%,98.7%,-6.13% (inactive),4.76% (inactive)
CCOC(=O)C1CCCN(CCC(C)c2ccccc2)C1 (stereo not given),94%,84.5% (inactive),94% (inactive),106% (inactive),95.7% (inactive),11.3% (inactive),84.3%,95.7%,-6.8% (inactive),4.1% (inactive)
CC1(C)CNC(=O)c2sc(N3CCOCC3)nc2C1,114%,87% (inactive),114% (inactive),67.9% (inactive),77.3% (inactive),-4.71% (inactive),82%,77.3%,-3.82% (inactive),1.27% (inactive)
COc1ccc(CC(=O)NC2CCN(CC(=O)Nc3ccc4c(c3)OCCO4)CC2)cc1OC,97.5%,132% (inactive),97.5% (inactive),88.2% (inactive),106% (inactive),17% (inactive),89.1%,106%,-2.37% (inactive),-5.33% (inactive)
CCN1CCc2c(C#N)c(N3CCOCC3)nc(NCc3ccccc3)c2C1,84.5%,88% (inactive),84.5% (inactive),88.4% (inactive),81.3% (inactive),3.46% (inactive),77.8%,81.3%,-6.03% (inactive),-4.76% (inactive)
O=C1CCCCCN1CSc1nc2ccccc2s1,123%,101% (inactive),123% (inactive),80.5% (inactive),88% (inactive),4.73% (inactive),83.3%,88%,-5.45% (inactive),-2.62% (inactive)
O=C(Nc1cccnc1N1CCOCC1)c1ccco1,110%,86% (inactive),110% (inactive),115% (inactive),92% (inactive),7.89% (inactive),84.2%,92%,-7.3% (inactive),-4.67% (inactive)
